The full list was thinned out, with hits kept by preference.
L major viab: reduces viability of Leishmania major promastigotes | resazurin fluorescence viability | inhibition, % at 10 µM | 200,000 compounds, 9% hits; in the data active = inhibition above about 50%;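 note: promastigotes grown with compound for 44 hours at 28 °C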
MPTP block: inhibitors of mitochondrial permeability transition pore | isolated mouse mitochondria, Ca2+ swelling absorbance, 30 min | inhibition, % at 10 µM | 360,000 compounds, 1.4% hits | AID 602449;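 active = inhibition of 50% or more, scaled per plate between neutral and stimulator controls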
Redox H2O2 prof: compounds producing H2O2 with reducing agent – biochemical, NIH compound library profiling, artefact control for MLSCN library redox annotation, primary screen; AID 878; 200,000 compounds, 0.03% hits; activation, % at 10 µM; DTT-dependent redox cycling H2O2, phenol red/HRP absorbance; 100% = 100 µM peroxide control, 0% = buffer;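 active = activation of at least 50% relative to the plate's high and low controls in the primary single-dose screen; inactive = activation below 50%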;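 note: compound incubated with DTT at 0.8 mM final as the reducing agent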
T cruzi repl: T. cruzi replication inhibition; T. cruzi beta-gal in NIH3T3, luminescence, 90 h; inhibition, % (no concentration beside the values); 300,000 compounds, 1.4% hits; AID 1885;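 active = mean inhibition across valid replicates above about 55%, limit read from the data; inconclusive = mean below that limit but half or more replicates reach it; inactive = mean below it, under half of replicates reach it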;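 note: signal also drops with host cell toxicity which is not excluded here; higher percent means less beta-gal luminescence so fewer parasites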
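Read-out: Parasite load inhibition, % | Test system: Mouse NIH/3T3 fibroblasts infected with β-gal-expressing T. cruzi Tulahuen C4 | Amount: 5,000 cells/well | Medium: DMEM, 2% fetal bovine serum | Signal: GalScreen β-gal luminescence, detergent lysis, 60 min | Timing: 3 h attach, ≥90 h co-culture | Also added: Tulahuen C4 trypomastigotes, 5000/well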
Lipid droplet: modulators of hepatic lipid droplet formation | AML12 mouse hepatocytes, oleate lipid droplets, BODIPY imaging | inhibition, % at 6.5 µM | 240,000 compounds, 0.4% hits | AID 1656;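 active = lipid droplet intensity inhibited by at least 50%, with more than 500 cells counted; inconclusive = wells with under 300 cells, treated as cytotoxic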
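Material – mouse AML12 hepatocyte cell line, fixed after treatment · Compound dosing – one dose, 6.5 µM compound · Times – compound with oleate, overnight · Measured by – Image-based BODIPY and DAPI two-channel analysis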
Of the large screens only hits and unclear results are named; the others gave an inactive call.

NS(=O)(=O)c1cccc(NC(=O)CSc2nn(-c3ccccc3)c(=S)s2)c1	none
Cc1cccc(Nc2nnc(SCC(=O)Nc3cccnc3Cl)s2)c1	L major viab 62
Cn1c(=O)c2c(nc(SCCN3CCCCC3)n2Cc2ccccc2)n(C)c1=O	L major viab 90 (no result: Lipid droplet)
Cc1cc(C)[n+](-c2ccc(Oc3ccccc3)c(S(=O)(=O)[O-])c2)[nH]1	none (no result: L major viab, Redox H2O2 prof)
O=C(CSc1n[nH]c(=O)[nH]c1=O)NC1CC1	none
O=C1c2ccccc2C(=O)c2c1ccc1c(=O)n(C3CCCCC3)[nH]c21	L major viab 99
O=[N+]([O-])c1cccc(COc2ncnc3cc([N+](=O)[O-])ccc23)c1	T cruzi repl 63.7 (no result: L major viab, Redox H2O2 prof)
COc1cc(C(=O)Nc2nnc(C3CC3)s2)ccc1OCc1c(C)noc1C	none
CCOC(=O)C1(Cc2ccccc2)CCN(Cc2ccc3c(c2)OCCO3)CC1	L major viab 92
CCCCCCn1cc(CN2CC(N3CCN(CCO)CC3)CS2(=O)=O)nn1 (configuration not stated)	none (no result: L major viab, Redox H2O2 prof, T cruzi repl, Lipid droplet)
CC1=Nc2ccccc2/C1=C/c1nc(-c2ccc(C)s2)oc1O	none
c1ccc(NCc2nc3ccccc3n2CCOc2ccccc2)cc1	none
Nc1cc(N)c(OCC(F)(F)F)cc1OCC(F)(F)F	L major viab 88 (no result: Lipid droplet)
O=C(N/N=C/C(Br)=C/c1ccccc1)c1cccs1	none
Cc1ccccc1NC(=O)NC1(C(=O)N2CCN(C)CC2)CCCCC1	none (no result: L major viab, Redox H2O2 prof)
O=C1NC(c2ccc(Cl)c([N+](=O)[O-])c2)Nc2ccccc21 (configuration not stated)	none
COc1ccc(-c2nnc(SCc3nnc(-c4ccccc4)o3)n2-c2ccccc2)cc1	none (no result: Lipid droplet)
CC[n+]1c(C=C2C=C(C)OC(C)=C2)sc2ccccc21	L major viab 100, T cruzi repl 73
Fc1ccc(Nc2c(-c3ccco3)nc3ccccn23)cc1	L major viab 66.5
CC(C)c1ccc(O)c(NC(=S)NC(=O)c2ccc3c(c2)OCO3)c1	none (no result: L major viab, Redox H2O2 prof)
CS(=O)(=O)NCc1nnc(SCc2ccc(C(F)(F)F)cc2)o1	none (no result: L major viab, Redox H2O2 prof)
CSc1ccccc1NC(=S)N/N=C/c1cccn1Cc1cccc(C)c1	T cruzi repl 65
O=C(CSCc1ccccc1)N/N=C/c1ccc(OCC(=O)N2CCCCC2)cc1	L major viab 56.7
COc1cc(C)c(S(=O)(=O)N2CCN=C2c2ccccc2)cc1C	L major viab 93.5
CSc1ccccc1OCc1cc(C(=O)N2CCN3CCCC3C2)no1 (configuration not stated)	none (no result: L major viab, Redox H2O2 prof)
CC1(C(=O)N2CCCCC2)CCN1C(=O)Cc1ccc(-c2ccccc2)cc1 (configuration not stated)	none (no result: L major viab, Redox H2O2 prof, T cruzi repl, Lipid droplet)
CC1Cc2ccccc2N1CC(=O)NC(=O)NCc1ccco1 (configuration not stated)	L major viab 97
O=C(N/N=C/c1ccccn1)c1ccc(NC(=O)c2cccc([N+](=O)[O-])c2)cc1	none
O=C1c2ccccc2-c2ncnc3cccc1c23	none (no result: MPTP block, T cruzi repl, Lipid droplet)
CN(C)C(=O)C12CCC(C)(c3nc4ccccc4nc31)C2(C)C (configuration not stated)	none
Cc1ccc(-n2c(C)cc(C(=O)COC(=O)c3ccc[nH]c3=O)c2C)cc1	L major viab 70
Oc1[nH]c2ccccc2c1N=NC(=S)NCC1CCCO1 (configuration not stated)	none
CCOc1ccc(C(=O)CC(NCc2cccs2)C(=O)O)cc1 (configuration not stated)	none
O=C(Nc1ccccn1)c1ccc([N+](=O)[O-])o1	L major viab 99
CC1(C)CC(NCCN2CCN(C3=CC(=C(C#N)C#N)CC(C)(C)C3)CC2)=CC(=C(C#N)C#N)C1	T cruzi repl 86
CCSc1nnc(NC(=O)c2cnccn2)s1	none (no result: L major viab, MPTP block, Redox H2O2 prof, Lipid droplet)
CCc1ccc(CN(C)CCc2ccccn2)cc1	T cruzi repl 63
COc1cc(S(=O)(=O)N2CCOCC2)ccc1NC(=O)COC(=O)CC12CC3CC(CC(C3)C1)C2	L major viab 100
COc1ccc(C(=O)/C=C/Nc2ccc(S(=O)(=O)Nc3onc(C)c3C)cc2)cc1	L major viab 66.3
Cc1cccc(NC(=O)CSc2nnc(NC(=O)c3ccc(S(=O)(=O)N4CCOCC4)cc3)s2)c1C	L major viab 87 (no result: MPTP block)
COc1ccc(OC)c(/C=C/c2ccc3cccc(O)c3n2)c1	T cruzi repl 61, Lipid droplet inconclusive (no result: L major viab, Redox H2O2 prof)
O=C(O)C1CCCCC1C(=O)NCc1ccccn1 (configuration not stated)	none
Cc1ccc(-c2cc(C(F)F)n3ncc(C(=O)N4CCCc5ccccc54)c3n2)cc1	none
Cc1sc2ncnc(N3CCN(Cc4ccccc4)CC3)c2c1-c1ccccc1	none (no result: L major viab, Redox H2O2 prof)
Cc1cc(C)n2nc(C(=O)NCc3cccc(C(F)(F)F)c3)nc2n1	T cruzi repl 76
CCOc1cc(C(=O)OC(C(=O)NC(=O)NC)c2ccccc2)ccc1OCC(=O)N1CCOCC1 (configuration not stated)	none (no result: L major viab, Redox H2O2 prof, T cruzi repl, Lipid droplet)
COc1ccccc1N1CCN(Cc2cc(Br)c(O)c3ncccc23)CC1	L major viab 100, T cruzi repl 59 (no result: Lipid droplet)
O=C(Nc1ccc(N2CCN(C(=O)c3ccc(Cl)cc3)CC2)cc1)c1ccc([N+](=O)[O-])o1	L major viab 100, T cruzi repl 93
CCC(C)c1ccc(O)c(NC(=S)NC(=O)c2cccnc2)c1 (configuration not stated)	none
Cc1nn(-c2ccccc2)c(N2CCCC2)c1/C=N/NC(=O)c1cc(-c2ccccc2)nc2ccccc12	T cruzi repl 62.7
Nc1c(-c2ccccc2)c(CSc2nc3ccccc3[nH]2)nn1-c1ccc(Cl)cc1	L major viab 97, T cruzi repl 64
CSc1cccc(NC(=S)N(CCCN2CCCC2)Cc2cccs2)c1	L major viab 99
O=C(NC(Cc1ccccc1)C(=O)N1CCCCC1)c1ccccc1 (configuration not stated)	none (no result: L major viab, Redox H2O2 prof, Lipid droplet)
O=C(Nc1nccs1)c1cccc(N2C(=O)c3cccc4c([N+](=O)[O-])ccc(c34)C2=O)c1	L major viab 73
S=C(NCCCN1CCOCC1)NCCCN1CCOCC1	none
O=C(CCC(=O)N1CCSc2ccccc21)NCCc1ccccc1	none (no result: L major viab, Redox H2O2 prof)
Cc1ccc(C)c2c1cc(C)c1nnc(SCC(=O)NCc3ccc4c(c3)OCO4)n12	L major viab 70
O=C(CN1CCN(c2ccc(Cl)cc2)CC1)Nc1ccc(F)cc1	none
Cc1cc(Cl)cc(C)c1OCCOCCNCc1ccccc1	none (no result: L major viab, Redox H2O2 prof)
O=C(C1CCCN(Cc2ccc(Cl)cc2)C1)N1CCCCC1 (configuration not stated)	T cruzi repl 57 (no result: L major viab, Redox H2O2 prof)
CC12CCC(C(=O)NNC(=O)c3ccccc3)(OC1=O)C2(C)C (configuration not stated)	none (no result: L major viab, Redox H2O2 prof)
N#Cc1c(-c2ccccc2)cc(-c2ccccc2)nc1SCc1nnc(-c2ccccc2)o1	L major viab 60.0 (no result: Lipid droplet)
